Measured values published in ChEMBL document CHEMBL1129571 (J Med Chem, 1996).

Columns and labels:
[1] = target: Aldo-keto reductase family 1 member B1 (Rattus norvegicus) (UniProt P07943); assay: In vitro inhibitory activity against partially purified rat lens Aldose reductase at a dose of 5e-7M
Outline: (§1)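 Rat lens AR partially purified from male Wister rat lenses: homogenized in 10 mM phosphate pH 7.0 with 5 mM 2-mercaptoethanol and 1 mM EDTA, then 30–80% ammonium sulfate cut, dialyzed. NADPH decrease followed at 340 nm.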

[2] = target: Aldo-keto reductase family 1 member B1 (Rattus norvegicus, UniProt P07943); assay: In vitro inhibitory activity against rat lens Aldose reductase; outline: as §1
[3] = target: Aldo-keto reductase family 1 member A1 (Rattus norvegicus, UniProt P51635); assay: In vitro inhibitory activity against rat kidney Aldehyde reductase
[4] = Ratio of AR IC50 and ALR IC50 of rat lens and kidney enzyme; assay type: tissue-based; conditions: Lens of camera-type eye

Chain of Aldo-keto reductase family 1 member A1 (P51635 whole entry, looked up): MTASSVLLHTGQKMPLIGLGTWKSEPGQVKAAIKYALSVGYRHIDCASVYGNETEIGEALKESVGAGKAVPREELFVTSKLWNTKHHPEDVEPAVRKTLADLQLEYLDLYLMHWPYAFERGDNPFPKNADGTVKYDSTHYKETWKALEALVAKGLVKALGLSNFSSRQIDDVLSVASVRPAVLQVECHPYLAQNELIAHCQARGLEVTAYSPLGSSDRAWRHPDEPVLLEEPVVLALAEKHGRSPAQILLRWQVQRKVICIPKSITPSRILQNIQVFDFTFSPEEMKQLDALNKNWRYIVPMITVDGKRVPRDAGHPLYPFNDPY

| inhibition [1] [%] | also measured | SMILES |
| --- | --- | --- |
| 44 |  | COc1cccc(CN2C(=O)C(=O)N(CC(=O)O)C2=O)c1 |
| 30 |  | O=C(O)CN1C(=O)C(=O)N(CCc2ccccc2)C1=O |
| 31 |  | CCOC(=O)CN1C(=O)C(=O)N(Cc2cccc([N+](=O)[O-])c2)C1=O |
| 66 |  | O=C(O)CN1C(=O)C(=O)N(Cc2ccccc2[N+](=O)[O-])C1=O |
| 31 |  | O=C(O)CN1C(=O)C(=O)N(Cc2cccc(Cl)c2)C1=O |
| 77 | IC50 [2]: 0.05 µM; IC50 [3]: > 100 µM; Ratio [4]: > 2000 | O=C(O)CN1C(=O)C(=O)N(Cc2ccc(Cl)c(Cl)c2)C1=O |
| 56 |  | O=C(O)CN1C(=O)C(=O)N(Cc2ccc(Cl)cc2)C1=O |
| 32 |  | O=C(O)CN1C(=O)C(=O)N(Cc2ccccc2Cl)C1=O |
| 68 | IC50 [2]: 0.1 µM; IC50 [3]: 46 µM; Ratio [4]: 460 | O=C(O)CN1C(=O)C(=O)N(Cc2ccc(Cl)cc2Cl)C1=O |
| 9 |  | O=C(O)CN1C(=O)C(=O)N(Cc2ccc(F)cc2)C1=O |
| 36 |  | O=C(O)CN1C(=O)C(=O)N(CCc2cccc([N+](=O)[O-])c2)C1=O |
| 26 |  | O=C(O)CN1C(=O)C(=O)N(Cc2ccc([N+](=O)[O-])cc2)C1=O |
| 41 |  | Cc1ccccc1CN1C(=O)C(=O)N(CC(=O)O)C1=O |
| 29 |  | COc1ccc(CN2C(=O)C(=O)N(CC(=O)O)C2=O)cc1OC |
| 65 |  | O=C(O)CN1C(=O)C(=O)N(Cc2ccc(Br)cc2)C1=O |
| 25 |  | O=C(O)CN1C(=O)C(=O)N(CCCCc2ccccc2)C1=O |
| 30 |  | Cc1ccc(CN2C(=O)C(=O)N(CC(=O)O)C2=O)cc1 |
| 47 |  | O=C(O)CN1C(=O)C(=O)N(CCc2ccc(Br)cc2)C1=O |
| 57 |  | O=C(O)CN1C(=O)C(=O)N(CCc2ccc(Cl)c(Cl)c2)C1=O |
| 42 |  | COc1ccc(CCN2C(=O)C(=O)N(CC(=O)O)C2=O)cc1OC |
| 17 |  | O=C(O)CN1C(=O)C(=O)N(Cc2ccccc2)C1=O |
| 16 |  | COc1ccccc1CN1C(=O)C(=O)N(CC(=O)O)C1=O |
| 16 |  | O=C(O)CN1C(=O)C(=O)N(CCCc2ccccc2)C1=O |
| 75 |  | O=C(O)CN1C(=O)C(=O)N(Cc2cccc([N+](=O)[O-])c2)C1=O |
| 42 |  | Cc1ccc(CCN2C(=O)C(=O)N(CC(=O)O)C2=O)cc1 |
| 37 |  | O=C(O)CN1C(=O)C(=O)N(CCc2ccccc2Cl)C1=O |
